In ChEMBL document CHEMBL3779815, “Synthesis of newer 1,2,3-triazole linked chalcone and flavone hybrid compounds and evaluation of their antimicrobial and cytotoxic activities” (Eur J Med Chem, 2016):
In brackets after ≈: the same amount, converted by molar mass.

What was measured:
Cryptococcus neoformans = assay: Antifungal activity against Cryptococcus neoformans clinical isolate after 18 to 24 hrs by micro-dilution method; type: functional
Outline: (§1)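 Microdilution MIC run as the antibacterial protocol but on Sabouraud dextrose […] pH 7.3±0.2; compounds 100 to 0.78 μg/mL in twofold steps; saline-prepared inocula 1-2 × 10⁷ cfu/mL, 0.01 mL added; 37 °C aerobic, 18-24 h; MIC read as lowest concentration without visible growth or turbidity; fluconazole reference.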

Enterococcus faecalis = assay: Antibacterial activity against Enterococcus faecalis ATCC 29212 after 18 to 24 hrs by micro-dilution assay; type: functional
Shigella boydii = assay: Antibacterial activity against Shigella boydii clinical isolate after 18 to 24 hrs by micro-dilution method; type: functional
Aspergillus fumigatus = assay: Antifungal activity against Aspergillus fumigatus clinical isolate after 18 to 24 hrs by micro-dilution method; type: functional; outline: as §1
Pseudomonas aeruginosa = assay: Antibacterial activity against Pseudomonas aeruginosa […] after 18 to 24 hrs by micro-dilution method; type: functional
Staphylococcus aureus = assay: Antibacterial activity against Staphylococcus aureus […] after 18 to 24 hrs by micro-dilution method; type: functional
Klebsiella pneumoniae = assay: Antibacterial activity against Klebsiella pneumoniae ATCC 27736 after 18 to 24 hrs by micro-dilution method; type: functional
[1] = Cytotoxicity against human HuH7 cells after 72 hrs by MTT assay; type: cell-based, Huh-7
Outline: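 Huh-7 cells, 4 × 10³/well in DMEM with 10% FBS and penicillin-streptomycin-glutamine; eight 2-fold dilutions 100-0.78 μg/mL, 72 h; MTT added 2-4 h, then isopropanol/Triton X-100/HCl solubilization 2 h dark, RT; absorbance 570 nm; CC50 as mean of at least two experiments in duplicate.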

Escherichia coli = assay: Antibacterial activity against Escherichia coli ATCC 35218 after 18 to 24 hrs by micro-dilution method; type: functional
Candida parapsilosis = assay: Antifungal activity against Candida parapsilosis ATCC 22019 after 18 to 24 hrs by micro-dilution method; type: functional; details: Lodderomyces parapsilosis; outline: as §1
Plasmodium falciparum = assay: Antimalarial activity against erythrocytic stage of chloroquine sensitive Plasmodium falciparum 3D7 assessed as inhibition of parasitemia after 48 hrs by Giemsa staining based microscopic analysis; type: functional, organism-based; details: 3D7, 48 h
Outline: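 Asynchronous culture on human O⁺ erythrocytes, 1-1.5% parasitemia, 4% hematocrit, RPMI-1640 with HEPES, NaHCO₃, glutamine, gentamycin, Albumax II; drug 0.10-100 μg/mL, 48 h, 37 °C, medium changed at 24 h; triplicate wells; Giemsa thin smears, about 4,000 erythrocytes counted at 1,000X; % parasitemia inhibition versus control gives IC50.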

Aspergillus niger = assay: Antifungal activity against Aspergillus niger clinical isolate after 18 to 24 hrs by micro-dilution method; type: functional; outline: as §1
Arthrodermataceae = assay: Antifungal activity against Dermatophyte clinical isolate after 18 to 24 hrs by micro-dilution method; type: functional; outline: as §1
Candida albicans [2] = assay: Antifungal activity against Candida albicans clinical isolate after 18 to 24 hrs by micro-dilution method; type: functional; outline: as §1
Candida tropicalis = assay: Antifungal activity against Candida tropicalis ATCC 750 after 18 to 24 hrs by micro-dilution method; type: functional; outline: as §1
Candida albicans [3] = assay: Antifungal activity against Candida albicans ATCC 90028 after 18 to 24 hrs by micro-dilution method; type: functional; outline: as §1

SMILES	MIC (Cryptococcus neoformans) [µg/mL]	MIC (Enterococcus faecalis) [µg/mL]	MIC (Shigella boydii) [µg/mL]	MIC (Aspergillus fumigatus) [µg/mL]	MIC (Pseudomonas aeruginosa) [µg/mL]	MIC (Staphylococcus aureus) [µg/mL]	MIC (Klebsiella pneumoniae) [µg/mL]	CC50 at 72 h [1] [µg/mL]	MIC (Escherichia coli) [µg/mL]	MIC (Candida parapsilosis) [µg/mL]	IC50 (Plasmodium falciparum) [µg/mL]	MIC (Aspergillus niger) [µg/mL]	MIC (Arthrodermataceae) [µg/mL]	MIC (Candida albicans [2]) [µg/mL]	MIC (Candida tropicalis) [µg/mL]	MIC (Candida albicans [3]) [µg/mL]
COc1cc(O)c(C(=O)/C=C/c2ccc(OC)c(OCc3cn(-c4ccccc4Cl)nn3)c2)c(OC)c1	12.5 (≈ 23.9 µM)	25 (≈ 47.9 µM)	12.5 (≈ 23.9 µM)	12.5 (≈ 23.9 µM)	100 (≈ 192 µM)	25 (≈ 47.9 µM)	> 100	> 100	50 (≈ 95.8 µM)	12.5 (≈ 23.9 µM)	8.03 (≈ 15.4 µM)	12.5 (≈ 23.9 µM)	12.5 (≈ 23.9 µM)	12.5 (≈ 23.9 µM)	6.25 (≈ 12 µM)	6.25 (≈ 12 µM)
COc1cc(O)c(C(=O)/C=C/c2ccc(OCc3cn(-c4ccc(F)cc4F)nn3)c(OC)c2)c(OC)c1	50 (≈ 95.5 µM)	12.5 (≈ 23.9 µM)	6.25 (≈ 11.9 µM)	> 100	12.5 (≈ 23.9 µM)	12.5 (≈ 23.9 µM)	12.5 (≈ 23.9 µM)	> 100	6.25 (≈ 11.9 µM)	25 (≈ 47.8 µM)	3.58 (≈ 6.84 µM)	> 100	> 100	50 (≈ 95.5 µM)	> 100	> 100
COc1cc(O)c(C(=O)/C=C/c2ccc(OCc3cn(-c4ccc(Cl)cc4)nn3)c(OC)c2)c(OC)c1	12.5 (≈ 23.9 µM)	> 100	> 100	25 (≈ 47.9 µM)	> 100	> 100	> 100	> 100	> 100	12.5 (≈ 23.9 µM)	5.08 (≈ 9.73 µM)	25 (≈ 47.9 µM)	12.5 (≈ 23.9 µM)	6.25 (≈ 12 µM)	6.25 (≈ 12 µM)	12.5 (≈ 23.9 µM)
COc1cc(OC)c2c(=O)cc(-c3ccc(OCc4cn(-c5ccc(F)cc5Cl)nn4)c(OCc4cn(-c5ccc(F)cc5Cl)nn4)c3)oc2c1	12.5 (≈ 17 µM)	> 100	> 100	12.5 (≈ 17 µM)	> 100	> 100	> 100	> 100	> 100	12.5 (≈ 17 µM)	14.5 (≈ 19.7 µM)	12.5 (≈ 17 µM)	6.25 (≈ 8.52 µM)	12.5 (≈ 17 µM)	6.25 (≈ 8.52 µM)	12.5 (≈ 17 µM)
COc1cc(O)c(C(=O)/C=C/c2ccc(OCc3cn(-c4ccc(F)cc4Cl)nn3)c(OCc3cn(-c4ccc(F)cc4Cl)nn3)c2)c(OC)c1	> 100	> 100	> 100	> 100	100 (≈ 136 µM)	> 100	> 100	> 100	> 100	> 100	8.55 (≈ 11.6 µM)	> 100	> 100	> 100	> 100	> 100
COc1cc(OC)c2c(=O)cc(-c3ccc(OCc4cn(-c5ccccc5Cl)nn4)c(OC)c3)oc2c1	> 100	50 (≈ 96.2 µM)	> 100	> 100	50 (≈ 96.2 µM)	50 (≈ 96.2 µM)	100 (≈ 192 µM)	> 100	100 (≈ 192 µM)	> 100	12.1 (≈ 23.2 µM)	> 100	> 100	> 100	> 100	> 100
COc1cc(OC)c2c(=O)cc(-c3ccc(OCc4cn(-c5ccc(Cl)cc5)nn4)c(OC)c3)oc2c1	12.5 (≈ 24 µM)	100 (≈ 192 µM)	> 100	50 (≈ 96.2 µM)	> 100	> 100	> 100	> 100	> 100	50 (≈ 96.2 µM)	5.19 (≈ 9.98 µM)	50 (≈ 96.2 µM)	12.5 (≈ 24 µM)	12.5 (≈ 24 µM)	50 (≈ 96.2 µM)	50 (≈ 96.2 µM)
COc1cc(O)c(C(=O)/C=C/c2ccc(OCc3cn(-c4ccc(F)c(Cl)c4)nn3)c(OC)c2)c(OC)c1	> 100	50 (≈ 92.6 µM)	25 (≈ 46.3 µM)	> 100	100 (≈ 185 µM)	> 100	> 100	> 100	50 (≈ 92.6 µM)	> 100	2.74 (≈ 5.07 µM)	100 (≈ 185 µM)	> 100	> 100	> 100	> 100
COc1cc(OC)c2c(=O)cc(-c3ccc(OCc4cn(-c5ccccc5Cl)nn4)c(OCc4cn(-c5ccccc5Cl)nn4)c3)oc2c1	6.25 (≈ 8.96 µM)	> 100	> 100	12.5 (≈ 17.9 µM)	> 100	> 100	> 100	> 100	> 100	12.5 (≈ 17.9 µM)	8.98 (≈ 12.9 µM)	12.5 (≈ 17.9 µM)	12.5 (≈ 17.9 µM)	12.5 (≈ 17.9 µM)	12.5 (≈ 17.9 µM)	12.5 (≈ 17.9 µM)
COc1cc(O)c(C(=O)/C=C/c2ccc(OC)c(OCc3cn(-c4ccc(F)c(Cl)c4)nn3)c2)c(OC)c1	100 (≈ 185 µM)	100 (≈ 185 µM)	> 100	> 100	> 100	> 100	> 100	> 100	100 (≈ 185 µM)	> 100	7.52 (≈ 13.9 µM)	> 100	> 100	> 100	100 (≈ 185 µM)	> 100
